Data set [1] has as its system Rattus norvegicus. The data set can be described thus: Antiinflammatory activity against carrageenan-induced foot edema in rat administered via gastric gavage. The data set is classed as functional. Particulars: po. In a few lines: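 Rats, six per dose level, received drug as an aqueous suspension by gastric gavage before carrageenan-induced foot edema was measured. The highest dose given was 400 mg/kg.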

Data set [2] has as its system Rattus norvegicus. The data set can be described thus: Toxicity in po dosed rat assessed as gastric hemorrhage. In kind it is organism-based, Stomach. The note with it: in vivo.
The test system of data set [3] is Rattus norvegicus. As to the kind of experiment: Toxicity in po dosed rat assessed as intestinal perforating ulcer. Particulars: in vivo. The data set is classed as organism-based.
The target in data set [4] is Cyclooxygenase (Homo sapiens) (UniProt P35354+P23219).
Data set [5] relates to Canis familiaris. As to the kind of experiment: Analgesic activity in po dosed dog knee joint pain model. In kind it is functional. Particulars: Canis lupus familiaris.
For data set [6], the system named is Rattus norvegicus. As to the kind of experiment: Antipyretic activity in po dosed rat. In kind it is functional.
Data set [7] deals with Rattus norvegicus. The data set can be described thus: Analgesic activity in po dosed rat assessed as inhibition of adjuvant-induced arthritis pain. The data set is classed as functional.
In data set [8] the test system is Rattus norvegicus. As to the kind of experiment: Analgesic activity in po dosed rat assessed as inhibition of yeast-induced inflammatory pain. The data set is classed as functional.
Data set [9] relates to Rattus norvegicus. As to the kind of experiment: Antiinflammatory activity against carrageenan-induced foot edema in rat at 400 mg/kg administered via gastric gavage. In kind it is functional, organism-based. Details: dose 400 mg/kg. In a few lines: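 Carrageenan-induced foot edema in rats. Drugs were given as an aqueous suspension by gastric gavage to six rats at each dose level.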
In general terms: Carrageenan injected into the paw causes an acute inflammation.

Data set [10] has as its system Rattus norvegicus. The data set can be described thus: Toxicity in rat assessed as intestinal perforating ulcer at 1024 mg/kg, po. In kind it is organism-based. More on the design: dose 1024 mg/kg, route oral. Particulars: in vivo.
The nature of data set [11]: Plasma concentration in human at 500 mg, po after 2 hrs.
Data set [12] concerns Rattus norvegicus. As to the kind of experiment: Toxicity in rat assessed as gastric hemorrhage at 256 mg/kg, po. In kind it is organism-based, Stomach. More on the design: dose 256 mg/kg, route oral. Particulars: in vivo.
A short description of data set [13]: Plasma concentration in human at 250 mg, po after 2 hrs.
The nature of data set [14]: Drug excretion in human urine after 96 hrs. Particulars: read-out: Drug excretion. The data set is classed as ADME, tissue-based.

≈ marks a conversion by molar mass, not a printed value. Calls of active or inactive are those of the source. No cut-off for these calls is given here.

With `O=C(O)c1cc(-c2ccc(C(F)(F)F)cc2)ccc1O`, the ED50 in data set [1] worked out at 50 mg/kg.
In turn, `Cc1cc(F)ccc1-c1ccc(O)c(C(=O)O)c1` displayed an ED50 in [1] of 76 mg/kg.
On the same count and under the same terms, the result for `Cc1cc(-c2ccc(F)cc2)cc(C(=O)O)c1O` reads 60 mg/kg; that for `O=C(O)c1cc(-c2ccccc2F)ccc1O`, 20 mg/kg.
`O=C(O)c1cccc(F)c1O` yielded an ED50 in data set [1] of 90 mg/kg.
On the same count and under the same terms, the figure for `CC(=O)Oc1ccc(-c2ccccc2)cc1C(=O)O` is 170 mg/kg.
For `O=C(O)c1ccc(-c2ccccc2)cc1O`, in data set [1], the ED50 amounted to 150 mg/kg.
Take `O=C(O)c1cc(-c2cccc(F)c2)ccc1O`: the ED50 in data set [1] amounted to 40 mg/kg.
In the case of `CC1=C(CC(=O)O)c2cc(F)ccc2/C1=C\c1ccc([S+](C)[O-])cc1` (centres undefined) [SULINDAC], the ED50 came out at 27 mg/kg in [2]; 69 mg/kg in [3]; 45 mg/kg in [5]; 2.9 mg/kg in [6]; 0.55 mg/kg in [7]; 1.7 mg/kg in data set [8]. In addition, in data set [4], the ED50 entry is “inactive”.
As for `O=C(O)c1cc(-c2ccccc2)cc(F)c1O`, the ED50 in data set [1] is 110 mg/kg.
As to `O=C(O)c1ccc(C(F)(F)F)cc1O`, the outcome in data set [9] was inactive.
Consider `CC(=O)Oc1ccc(-c2ccc(F)cc2)cc1C(=O)O` [FLUFENISAL], for which the ED50 was more than 512 mg/kg in [2]; more than 512 mg/kg in [3]; 10 µg/mL (≈ 36.5 µM) in data set [4]; 160 mg/kg in data set [6]; 24 mg/kg in data set [1]; 40 mg/kg in data set [7]. Moreover, in data set [8], the ED50 worked out at 35 mg/kg.
In turn, `O=C(O)c1ccc(F)cc1O` registered an ED50 in data set [1] of 400 mg/kg.
Consider `COc1cc(-c2ccc(O)c(C(=O)O)c2)ccc1F`, for which, in data set [9], the outcome was inactive.
Turning to `CCCCOC(=O)Oc1ccc(-c2ccc(F)cc2F)cc1C(=O)O`, in [1], the ED50 turned out to be 12 mg/kg.
For the compound `O=C(O)c1cc(-c2ccc(I)cc2)ccc1O`, in data set [1], the ED50 was determined as 120 mg/kg.
For `O=C(O)c1cc(C2CCCCC2)ccc1O`, the result in data set [9] was inactive.
`CCCCOC(=O)Oc1ccc(-c2ccc(F)cc2)cc1C(=O)O` gave an ED50 in [1] of 25 mg/kg.
`CC(=O)Oc1ccccc1C(=O)O` [ASPIRIN]: the ED50 in [2] stood at 81 mg/kg; in data set [4] it was 13 µg/mL (≈ 72.2 µM); in [5] it was 68 mg/kg; in data set [6], 40 mg/kg; in data set [1], 89 mg/kg; in [7] it was 78 mg/kg. In addition, in [8], the ED50 stood at 87 mg/kg. The Activity result in data set [10] is listed as “Non-toxic”.
As to `CC(C)Cc1ccc(C(C)C(=O)O)cc1` (centres undefined) [IBUPROFEN], the ED50 is less than 16 mg/kg in data set [2]; less than 256 mg/kg in data set [3]; 5.9 mg/kg in [6]; 28 mg/kg in data set [7]; 2.6 mg/kg in data set [8].
With `CCCc1cc(-c2ccc(F)cc2)cc(C(=O)O)c1O`, in [9], the result was inactive.
Compound `O=C(O)c1cc(-c2ccc(Cl)cc2)ccc1O` returned an ED50 in data set [1] of 24 mg/kg.
The same measure, in the same setting: the result for `Cc1cc(-c2ccccc2)cc(C(=O)O)c1O` reads 60 mg/kg; that for `O=C(O)c1cc(-c2ccc(F)cc2)ccc1O`, 14 mg/kg.
On to `O=C(O)c1c(O)cccc1F`, for which the result in [9] was inactive.
`Cc1cc(-c2ccc(O)c(C(=O)O)c2)ccc1F`: the outcome in [9] was inactive.
Turning to `O=C(O)c1cc(F)ccc1O`, the ED50 in data set [1] turned out to be 120 mg/kg.
With `O=C(O)c1cc(-c2ccccc2)c(Cl)cc1O`, in data set [9], the result was inactive.
Take `O=C(O)c1c(O)cccc1-c1ccccc1`: the outcome in data set [9] was inactive.
On the same count and under the same terms, the result for `O=C(O)c1cccc(-c2ccc(Cl)cc2)c1O` reads “inactive”.
In turn, `O=C(O)c1ccc(-c2ccc(F)cc2)cc1O` registered an ED50 in data set [1] of 400 mg/kg.
Still for that read-out and setting: the result for `O=C(O)c1cccc(-c2ccccc2)c1O` reads 130 mg/kg; that for `O=C(O)c1cc(-c2c(F)c(F)c(F)c(F)c2F)ccc1O`, 20 mg/kg.
Turning to `COc1ccc2c(c1)c(CC(=O)O)c(C)n2C(=O)c1ccc(Cl)cc1` [INDOMETHACIN], the ED50 in data set [2] came to 5.4 mg/kg; in data set [3] it was 5.2 mg/kg; in data set [5], 1.7 mg/kg; in data set [6], 1.8 mg/kg; in data set [7] it was 0.27 mg/kg; in [8], 2.2 mg/kg.
As to `CC(=O)Oc1c(F)cccc1C(=O)O`, the ED50 in data set [1] is 281 mg/kg.
The same measure, in the same setting: the result for `O=C(O)c1cc(-c2ccccc2)ccc1O` reads 54 mg/kg.
Take `O=C(O)c1ccccc1O` [SALICYLIC ACID]: in data set [1], the ED50 worked out at 77 mg/kg.
Regarding `CC(=O)Oc1ccc(-c2ccc(F)cc2F)cc1C(=O)O`, in [1], the ED50 is 27 mg/kg.
In turn, `CCOC(=O)Oc1ccc(-c2ccc(F)cc2F)cc1C(=O)O` came in with an ED50 in data set [1] of 30 mg/kg.
With `O=C(O)c1cc(-c2ccc(F)cc2F)ccc1O` [DIFLUNISAL], the concentration at 2 h is 99 µg/mL in data set [11] and 30 µg/mL in data set [13]. Further, the Activity result in data set [12] is given as “Non-toxic”. In addition, the ED50 in data set [3] is 520 mg/kg; in data set [4] it was 0.6 µg/mL (≈ 2.4 µM); in [5], 24 mg/kg; in data set [6], 27.8 mg/kg; in [1], 9.8 mg/kg; in [7], 10.4 mg/kg. The ED50 in data set [8] was determined as 4.6 mg/kg. Moreover, the dose excreted at 96 h in data set [14] was determined as 95%.
For `CC(=O)Oc1cc(C(F)(F)F)ccc1C(=O)O` [TRIFLUSAL], in data set [1], the ED50 amounted to 155 mg/kg.
